Activity calls are given as the source filed them. The rule behind the calls is not given here.
Columns and labels:
[1] = test system: Mus musculus; experiment: Toxicity in athymic nude mouse xenografted in human MDA-MB-231 cells assessed as mortality at 50 mg/kg, ip bid administered every other day started on day 14 followed by compound readministration every other day started on day 27; type: organism-based; parameters: dose 50 mg/kg, route intraperitoneal; settings: in vivo
Procedure, shortened: (§1)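 Female athymic nude mice were implanted sc with an MDA-MB-231T tumour fragment, and tumours were staged to about 125 mg. Drug was given ip in 10% DMSO in saline/Tween 80, with courses starting day 14 and repeated from day 27. There were 8 animals per treated group and 16 controls. Read-outs were body weight, deaths, median tumour mass as T/C, days to a predetermined size as T-C/C, and net log cell kill.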

[2] = test system: HT-29; experiment: Cytotoxicity against human HT-29 cells assessed as growth inhibition after 48 hrs by SRB assay; type: functional; settings: HT-29, 48 h
[3] = test system: Mus musculus; experiment: Toxicity in athymic nude mouse xenografted in human MDA-MB-231 cells assessed as body weight loss at 75 mg/kg, ip qd administered every other day started on day 14 for 5 days followed by compound readministration on day 27 (reference value: 6.7%); type: organism-based; parameters: dose 75 mg/kg, route intraperitoneal; settings: in vivo, 120 h
[4] = test system: RPMI-8226; experiment: Cytotoxicity against human RPMI8226 cells assessed as growth inhibition after 48 hrs by SRB assay; type: functional; settings: RPMI-8226, 48 h
[5] = test system: SF-295; experiment: Cytotoxicity against human SF295 cells assessed as growth inhibition after 48 hrs by SRB assay; type: functional; settings: SF-295, 48 h
[6] = test system: HOP-62; experiment: Cytotoxicity against human HOP62 cells assessed as growth inhibition after 48 hrs by SRB assay; type: functional; settings: HOP-62, 48 h
[7] = test system: MDA-MB-231; experiment: Antitumor activity against human MDA-MB-231 cells xenografted in athymic nude mouse assessed as delay in tumor growth at 75 mg/kg, ip qd administered on day 14 for 5 days followed by compound readministration on day 27 measured on day 31 relative to control; type: functional; settings: route intraperitoneal; procedure, shortened: as §1
[8] = test system: CCRF-CEM; experiment: Cytotoxicity against human CCRF-CEM cells assessed as growth inhibition after 48 hrs by SRB assay; type: functional
[9] = Induction of microtubule depolymerization in rat A10 cells after 18 hrs by indirect immunofluorescence assay; type: cell-based
Procedure, shortened: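 A-10 cells were exposed to vehicle or compound for 18 h, fixed, and microtubules were visualized by indirect immunofluorescence. EC50 is the concentration causing about 50% microtubule loss, from at least three independent experiments.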

[10] = test system: M14; experiment: Cytotoxicity against human M14 cells assessed as growth inhibition after 48 hrs by SRB assay; type: functional; settings: M14, 48 h
[11] = test system: Mus musculus; experiment: Toxicity in athymic nude mouse xenografted in human MDA-MB-231 cells assessed as mortality at 50 mg/kg, ip qd administered on day 14 for 5 days followed by compound readministration on day 27; type: organism-based; parameters: dose 50 mg/kg, route intraperitoneal; settings: in vivo, 120 h; procedure, shortened: as §1
[12] = test system: K562; experiment: Cytotoxicity against human K562 cells assessed as growth inhibition after 48 hrs by SRB assay; type: functional; settings: K562, 48 h
[13] = test system: PC-3; experiment: Cytotoxicity against human PC3 cells assessed as growth inhibition after 48 hrs by SRB assay; type: functional; settings: PC-3, 48 h
[14] = test system: SNB-19; experiment: Cytotoxicity against human SNB19 cells assessed as growth inhibition after 48 hrs by SRB assay; type: functional; settings: SNB-19, 48 h
[15] = test system: Mus musculus; experiment: Toxicity in athymic nude mouse xenografted in human MDA-MB-231 cells assessed as mortality at 75 mg/kg, ip qd administered every other day started on day 14 for 5 days followed by compound readministration on day 27; type: organism-based; parameters: dose 75 mg/kg, route intraperitoneal; settings: in vivo, 120 h; procedure, shortened: as §1
[16] = test system: MDA-MB-231; experiment: Antitumor activity against human MDA-MB-231 cells xenografted in athymic nude mouse assessed as tumor free state at 50 mg/kg, ip bid administered every other day started on day 14 followed by compound readministration every other day started on day 27 measured on day 41; type: functional, organism-based; parameters: dose 50 mg/kg
Procedure, shortened: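 Female athymic nude mice carried sc MDA-MB-231T tumor fragments staged to about 125 mg. Compound was given ip as a solution in 10% DMSO in saline/Tween 80, with courses beginning day 14 and repeated from day 27. Groups had 8 animals, with 16 vehicle controls. Animals were scored as tumor-free on day 41.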

[17] = test system: SK-MEL-5; experiment: Cytotoxicity against human SK-MEL-5 cells assessed as growth inhibition after 48 hrs by SRB assay; type: functional; settings: SK-MEL-5, 48 h
[18] = test system: MDA-MB-231; experiment: Antitumor activity against human MDA-MB-231 cells xenografted in athymic nude mouse assessed as tumor growth inhibition at 50 mg/kg, ip bid administered every other day started on day 14 followed by compound readministration every other day started on day 27 measured on day 31 relative to control; type: functional; settings: route intraperitoneal; procedure, shortened: as §1
[19] = test system: MDA-MB-231; experiment: Antitumor activity against human MDA-MB-231 cells xenografted in athymic nude mouse assessed as net tumor log cell kill at 75 mg/kg, ip qd administered on day 14 for 5 days followed by compound readministration on day 27; type: functional; settings: route intraperitoneal; procedure, shortened: as §1
[20] = test system: IGROV-1; experiment: Cytotoxicity against human IGROV1 cells assessed as growth inhibition after 48 hrs by SRB assay; type: functional; settings: IGROV-1, 48 h
[21] = test system: MDA-MB-231; experiment: Antitumor activity against human MDA-MB-231 cells xenografted in athymic nude mouse assessed as tumor growth inhibition at 75 mg/kg, ip qd administered on day 14 for 5 days followed by compound readministration on day 27 measured on day 31 relative to control; type: functional; settings: route intraperitoneal; procedure, shortened: as §1
[22] = test system: NCI-H322M; experiment: Cytotoxicity against human NCI-H322M cells assessed as growth inhibition after 48 hrs by SRB assay; type: functional
[23] = test system: MDA-MB-231; experiment: Antitumor activity against human MDA-MB-231 cells xenografted in athymic nude mouse assessed as net tumor log cell kill at 50 mg/kg, ip qd administered on day 14 for 5 days followed by compound readministration on day 27; type: functional; settings: route intraperitoneal; procedure, shortened: as §1
[24] = test system: MDA-MB-435; experiment: Cell cycle arrest in human MDA-MB-435 cells assessed as […] at 25 nM after 24 hrs by FACS flow cytometric analysis; type: functional, cell-based
Procedure, shortened: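 MDA-MB-435 cells plated and allowed to adhere 24 h, then exposed to drug for 24 h. Cells harvested, stained with Krishan's reagent, and DNA content analysed by flow cytometry.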

[25] = test system: LOX IMVI; experiment: Cytotoxicity against human LOXIMVI cells assessed as growth inhibition after 48 hrs by SRB assay; type: functional
[26] = test system: MDA-MB-231; experiment: Antitumor activity against human MDA-MB-231 cells xenografted in athymic nude mouse assessed as tumor log cell kill at 75 mg/kg, ip qd administered every other day started on day 14 for 5 days followed by compound readministration on day 27; type: functional; settings: route intraperitoneal; procedure, shortened: as §1
[27] = test system: DU-145; experiment: Cytotoxicity against human DU145 cells assessed as growth inhibition after 48 hrs by SRB assay; type: functional; settings: DU-145, 48 h
[28] = test system: OVCAR-5; experiment: Cytotoxicity against human OVCAR5 cells assessed as growth inhibition after 48 hrs by SRB assay; type: functional; settings: OVCAR-5, 48 h
[29] = Relative resistance, ratio of IC50 for M6-6 in human SKOV3 cells to IC50 for human SKOV3 cells; parameters: species or system SK-OV-3
Procedure, shortened: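 SRB antiproliferative assay on isogenic pairs: parental SK-OV-3 vs Pgp-overexpressing SK-OV-3 MDR-M6-6, and parental HeLa vs βIII-tubulin-transfected HeLa. IC50 is the mean ± SD of at least three independent experiments. Relative resistance (Rr) is the IC50 of the transduced line divided by the IC50 of the parental line.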

| Compound | GI50 [2] | GI50 [4] | GI50 [5] | GI50 [6] | GI50 [8] | EC50 [9] | GI50 [10] | GI50 [12] | GI50 [13] | GI50 [14] | GI50 [17] | GI50 [20] | GI50 [22] | Activity [24] | GI50 [25] | GI50 [27] | GI50 [28] | also measured |
| --- | --- | --- | --- | --- | --- | --- | --- | --- | --- | --- | --- | --- | --- | --- | --- | --- | --- | --- |
| COc1ccc(N(C)c2nc(C)nc3c2CCC3)cc1.Cl | < 10 nM | 14.3 nM | < 10 nM | < 10 nM | < 10 nM | 25.9 nM | < 10 nM | < 10 nM | < 10 nM | 17 nM | < 10 nM | 12.8 nM | 48.8 nM | Active | 18.4 nM | 19.6 nM | 36.4 nM | Activity [1]: Non-toxic; %max [3]: 9%; Activity [7]: 40%; Activity [11]: Non-toxic; Activity [15]: Non-toxic; Activity [16]: Active; T/C [18]: 25%; LCK [19]: -1.1; T/C [21]: 17%; LCK [23]: -1.4; LCK [26]: -1.5 |
| COc1ccc(N(C)c2nc(C)nc3c2CC(C)C3)cc1.Cl (racemic) | 11.8 nM | 15.7 nM | < 10 nM | 19.4 nM | 16.3 nM | 56 nM | 10.2 nM | < 10 nM | 14.6 nM | 36.9 nM | < 10 nM | 11 nM | 59 nM | Active | 22.7 nM | 21.4 nM | 38.5 nM | Ratio IC50 [29]: 1.2 |

Reference: ChEMBL document CHEMBL2424583, “Structure-activity relationship and in vitro and in vivo evaluation of the potent cytotoxic anti-microtubule agent N-(4-methoxyphenyl)-N,2,6-trimethyl-6,7-dihydro-5H-cyclopenta[d]pyrimidin-4-aminium chloride and its analogues as antitumor agents” (J Med Chem, 2013)
